The text below walks through data of ChEMBL document CHEMBL2417357, “Synthesis and antiprotozoal activities of benzyl phenyl ether diamidine derivatives” (Eur J Med Chem, 2013).

Calls of active or inactive are those of the source. The calls are words filed in the database; no cut-off is given here.

Tested on in the first data set: not listed separately
The data set can be described thus: Selectivity index, ratio of IC50 for rat L6 cells to IC50 for Trypanosoma brucei rhodesiense STIB900. The note with it: read-out: Ratio IC50. It counts as toxicity, cell-based. The method in brief:
(§1)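 SI = IC50 in rat L6 myoblasts / IC50 against the parasite (T. b. rhodesiense STIB900 or P. falciparum K1). Each IC50 is the average of duplicate determinations.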
Take `COc1cc(C(=N)N)cc(Br)c1OCc1cccc(C(=N)N)c1.Cl.Cl`: the selectivity ratio turned out to be 4070.

On to `Cl.Cl.N=C(N)c1cccc(COc2ccc(C(=N)N)cc2[N+](=O)[O-])c1`, for which the selectivity ratio amounted to 324.

Regarding `COc1cc(C(=N)N)cc(OC)c1OCc1cccc(C(=N)N)c1.Cl.Cl`, the selectivity ratio was determined as 524.

In the case of `N=C(N)c1cccc(COc2c(I)cc(C(=N)N)cc2I)c1`, the selectivity ratio was 5680.

Take `COc1cc(C(=N)N)cc(I)c1OCc1cccc(C(=N)N)c1.Cl`: the selectivity ratio was 6210.

On to `N=C(N)c1ccc(COc2ccc(C(=N)N)cc2Br)cc1`, for which the selectivity ratio amounted to 322.

As to `N=C(N)c1ccc(COc2c(I)cc(C(=N)N)cc2I)cc1`, the selectivity ratio was found to be 1170.

For `N=C(N)c1ccc(COc2ccc(C(=N)N)cc2)cc1`, the selectivity ratio was 77.

For the compound `COc1cc(C(=N)N)ccc1OCc1cccc(C(=N)N)c1`, the selectivity ratio turned out to be 4400.

A further data set relates to Trypanosoma brucei rhodesiense. The data set can be described thus: Antitrypanosomal activity against Trypanosoma brucei rhodesiense STIB900 infected in NMRI mouse assessed as cured animal at 5 mg/kg, ip administered for 4 days. The data set is classed as functional, organism-based. Further details: dose 5 mg/kg.
Conditions: not given
In outline:
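Acute model in female NMRI mice infected with T. b. rhodesiense STIB900. Single daily doses given for four days, intraperitoneally or orally. Mice surviving 60 days post-infection without parasitaemia relapse counted as cured; result reported as cured/infected out of 4 mice per group, with mean survival in days.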
Take `COc1cc(C(=N)N)cc(Br)c1OCc1cccc(C(=N)N)c1.Cl.Cl`: the result was inactive.

For `Cl.Cl.N=C(N)c1cccc(COc2ccc(C(=N)N)cc2[N+](=O)[O-])c1`, the outcome was inactive.

In the case of `COc1cc(C(=N)N)cc(OC)c1OCc1cccc(C(=N)N)c1.Cl.Cl`, the result was inactive.

Consider `N=C(N)c1cccc(COc2c(I)cc(C(=N)N)cc2I)c1`, for which the result was inactive.

For the compound `COc1cc(C(=N)N)cc(I)c1OCc1cccc(C(=N)N)c1.Cl`, the result was inactive.

On to `N=C(N)c1ccc(COc2ccc(C(=N)N)cc2Br)cc1`, for which the outcome was inactive.

Consider `N=C(N)c1ccc(COc2c(I)cc(C(=N)N)cc2I)cc1`, for which the result was inactive.

For `N=C(N)c1ccc(COc2ccc(C(=N)N)cc2)cc1`, the outcome was inactive.

As to `COc1cc(C(=N)N)ccc1OCc1cccc(C(=N)N)c1`, the result was inactive.

For another data set, the system named is Plasmodium falciparum. The data set can be described thus: Antiplasmodial activity against chloroquine-resistant Plasmodium falciparum K1. It counts as functional, organism-based.
Conditions: not given
The method in brief:
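Chloroquine-resistant K1 strain tested in vitro. IC50 is the average of duplicate determinations.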
`COc1cc(C(=N)N)cc(Br)c1OCc1cccc(C(=N)N)c1.Cl.Cl` returned an IC50 of 28.9 nM.

On to `Cl.Cl.N=C(N)c1cccc(COc2ccc(C(=N)N)cc2[N+](=O)[O-])c1`, for which the midpoint of inhibition, the IC50, lay at 18 nM.

`COc1cc(C(=N)N)cc(OC)c1OCc1cccc(C(=N)N)c1.Cl.Cl`: the IC50 turned out to be 231 nM.

Turning to `N=C(N)c1cccc(COc2c(I)cc(C(=N)N)cc2I)c1`, the IC50 turned out to be 66.4 nM.

In the case of `COc1cc(C(=N)N)cc(I)c1OCc1cccc(C(=N)N)c1.Cl`, the IC50 is 24.5 nM.

Consider `N=C(N)c1ccc(COc2ccc(C(=N)N)cc2Br)cc1`, for which the IC50 is 4 nM.

In turn, `N=C(N)c1ccc(COc2c(I)cc(C(=N)N)cc2I)cc1` registered an IC50 of 19 nM.

With `N=C(N)c1ccc(COc2ccc(C(=N)N)cc2)cc1`, 78 nM corresponded to half-maximal inhibition (IC50).

As for `COc1cc(C(=N)N)ccc1OCc1cccc(C(=N)N)c1`, the midpoint of inhibition, the IC50, lay at 31 nM.

The next data set relates to Trypanosoma brucei rhodesiense. The data set can be described thus: Antitrypanosomal activity against Trypanosoma brucei rhodesiense STIB900 after 72 hrs by Alamar blue assay. It counts as functional, organism-based. The note with it: STIB900, 72 h.
`COc1cc(C(=N)N)cc(Br)c1OCc1cccc(C(=N)N)c1.Cl.Cl` had an IC50 of 5 nM.

For the compound `Cl.Cl.N=C(N)c1cccc(COc2ccc(C(=N)N)cc2[N+](=O)[O-])c1`, the IC50 was 34 nM.

In turn, `COc1cc(C(=N)N)cc(OC)c1OCc1cccc(C(=N)N)c1.Cl.Cl` returned an IC50 of 183 nM.

`N=C(N)c1cccc(COc2c(I)cc(C(=N)N)cc2I)c1` returned an IC50 of 3 nM.

Turning to `COc1cc(C(=N)N)cc(I)c1OCc1cccc(C(=N)N)c1.Cl`, the IC50 was determined as 3 nM.

`N=C(N)c1ccc(COc2ccc(C(=N)N)cc2Br)cc1` had an IC50 of 16 nM.

As for `N=C(N)c1ccc(COc2c(I)cc(C(=N)N)cc2I)cc1`, the IC50 stood at 12 nM.

In turn, `N=C(N)c1ccc(COc2ccc(C(=N)N)cc2)cc1` returned an IC50 of 91 nM.

The compound `COc1cc(C(=N)N)ccc1OCc1cccc(C(=N)N)c1` returned an IC50 of 19 nM.

Tested on in the next data set: not listed separately
The data set can be described thus: Selectivity index, ratio of IC50 for rat L6 cells to IC50 for chloroquine-resistant Plasmodium falciparum K1. It counts as toxicity, cell-based. Conditions: read-out: Ratio IC50. In outline:
as §1
Consider `COc1cc(C(=N)N)cc(Br)c1OCc1cccc(C(=N)N)c1.Cl.Cl`, for which the selectivity ratio came to 747.

Take `Cl.Cl.N=C(N)c1cccc(COc2ccc(C(=N)N)cc2[N+](=O)[O-])c1`: the selectivity ratio was 592.

`COc1cc(C(=N)N)cc(OC)c1OCc1cccc(C(=N)N)c1.Cl.Cl`: the selectivity ratio came to 416.

Regarding `N=C(N)c1cccc(COc2c(I)cc(C(=N)N)cc2I)c1`, the selectivity ratio came to 291.

As for `COc1cc(C(=N)N)cc(I)c1OCc1cccc(C(=N)N)c1.Cl`, the selectivity ratio was 760.

With `N=C(N)c1ccc(COc2ccc(C(=N)N)cc2Br)cc1`, the selectivity ratio amounted to 1250.

Consider `N=C(N)c1ccc(COc2c(I)cc(C(=N)N)cc2I)cc1`, for which the selectivity ratio stood at 746.

Consider `N=C(N)c1ccc(COc2ccc(C(=N)N)cc2)cc1`, for which the selectivity ratio was 89.

For the compound `COc1cc(C(=N)N)ccc1OCc1cccc(C(=N)N)c1`, the selectivity ratio amounted to 2760.

In a further data set the test system is L6. The data set can be described thus: Cytotoxicity against rat L6 cells after 72 hrs by Alamar blue assay. Conditions: L6, 72 h. It counts as cell-based. In outline: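 Rat L6 myoblast cells; cytotoxic IC50 taken as the average of duplicate determinations.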
(Resazurin is reduced to fluorescent resorufin, in cell work by metabolically active cells.)
In the case of `COc1cc(C(=N)N)cc(Br)c1OCc1cccc(C(=N)N)c1.Cl.Cl`, the IC50 is 21.6 µM.

Compound `Cl.Cl.N=C(N)c1cccc(COc2ccc(C(=N)N)cc2[N+](=O)[O-])c1` came in with an IC50 of 10.8 µM.

`COc1cc(C(=N)N)cc(OC)c1OCc1cccc(C(=N)N)c1.Cl.Cl` gave an IC50 of 96 µM.

In turn, `N=C(N)c1cccc(COc2c(I)cc(C(=N)N)cc2I)c1` displayed an IC50 of 19.3 µM.

`COc1cc(C(=N)N)cc(I)c1OCc1cccc(C(=N)N)c1.Cl` showed an IC50 of 18.6 µM.

As for `N=C(N)c1ccc(COc2ccc(C(=N)N)cc2Br)cc1`, half-maximal inhibition (IC50) was put at 4.99 µM.

Compound `N=C(N)c1ccc(COc2c(I)cc(C(=N)N)cc2I)cc1` came in with an IC50 of 13.8 µM.

`N=C(N)c1ccc(COc2ccc(C(=N)N)cc2)cc1` showed an IC50 of 6.96 µM.

`COc1cc(C(=N)N)ccc1OCc1cccc(C(=N)N)c1` displayed an IC50 of 85.4 µM.

In a further data set the test system is Trypanosoma brucei rhodesiense. The data set can be described thus: Antitrypanosomal activity against Trypanosoma brucei rhodesiense STIB900 infected in NMRI mouse assessed as mean survival days at 5 mg/kg, ip administered for 4 days. The data set is classed as functional. The note with it: route intraperitoneal. In outline: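 Female NMRI mice, acute infection model with T. b. rhodesiense STIB900. Compound given as a single daily dose for four days, intraperitoneally or orally. Cure means survival to 60 days post-infection without parasitaemia relapse. Mean survival recorded in days.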
In the case of `COc1cc(C(=N)N)cc(Br)c1OCc1cccc(C(=N)N)c1.Cl.Cl`, the MSD is more than 45.75 days.

As for `Cl.Cl.N=C(N)c1cccc(COc2ccc(C(=N)N)cc2[N+](=O)[O-])c1`, the MSD stood at 23.25 days.

Take `COc1cc(C(=N)N)cc(OC)c1OCc1cccc(C(=N)N)c1.Cl.Cl`: the MSD came out at 16.25 days.

In the case of `N=C(N)c1cccc(COc2c(I)cc(C(=N)N)cc2I)c1`, the MSD was found to be 21.25 days.

Take `COc1cc(C(=N)N)cc(I)c1OCc1cccc(C(=N)N)c1.Cl`: the MSD came to 35.75 days.

`N=C(N)c1ccc(COc2ccc(C(=N)N)cc2Br)cc1`: the MSD is 29 days.

With `N=C(N)c1ccc(COc2c(I)cc(C(=N)N)cc2I)cc1`, the MSD stood at 24.5 days.

`N=C(N)c1ccc(COc2ccc(C(=N)N)cc2)cc1`: the MSD is 22.5 days.

In the case of `COc1cc(C(=N)N)ccc1OCc1cccc(C(=N)N)c1`, the MSD was determined as 22 days.

Tested on in a further data set: not listed separately
The data set can be described thus: Selectivity index, ratio of IC50 for rat L6 cells to IC50 for amastigotes of Leishmania donovani. The data set is classed as toxicity, cell-based. The note with it: read-out: Ratio IC50. In outline:
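SI = IC50 in rat L6 myoblasts / IC50 against L. donovani MHOM/SD/62/IS-CL2D axenic amastigotes. The amastigote IC50 is the average of at least two determinations; the L6 IC50 is the average of duplicates.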
In the case of `COc1cc(C(=N)N)cc(Br)c1OCc1cccc(C(=N)N)c1.Cl.Cl`, the selectivity ratio is less than 2.

Regarding `Cl.Cl.N=C(N)c1cccc(COc2ccc(C(=N)N)cc2[N+](=O)[O-])c1`, the selectivity ratio is less than 1.

For `COc1cc(C(=N)N)cc(OC)c1OCc1cccc(C(=N)N)c1.Cl.Cl`, the selectivity ratio is less than 1.

With `N=C(N)c1cccc(COc2c(I)cc(C(=N)N)cc2I)c1`, the selectivity ratio was determined as 14.

For the compound `COc1cc(C(=N)N)cc(I)c1OCc1cccc(C(=N)N)c1.Cl`, the selectivity ratio was found to be 3.

On to `N=C(N)c1ccc(COc2ccc(C(=N)N)cc2Br)cc1`, for which the selectivity ratio was determined as 2.

`N=C(N)c1ccc(COc2c(I)cc(C(=N)N)cc2I)cc1`: the selectivity ratio came to 9.

Take `N=C(N)c1ccc(COc2ccc(C(=N)N)cc2)cc1`: the selectivity ratio was less than 14.

For the compound `COc1cc(C(=N)N)ccc1OCc1cccc(C(=N)N)c1`, the selectivity ratio turned out to be 3.

The next data set deals with Leishmania donovani. The data set can be described thus: Antileishmanial activity against amastigotes of Leishmania donovani MHOM/SD/62/IS-CL2D. The data set is classed as functional, organism-based.
Conditions: not given
The method in brief: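 Axenic amastigotes of L. donovani MHOM/SD/62/IS-CL2D; IC50 taken as the average of at least two determinations.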
`COc1cc(C(=N)N)cc(Br)c1OCc1cccc(C(=N)N)c1.Cl.Cl`: the IC50 was found to be 11.4 µM.

In turn, `Cl.Cl.N=C(N)c1cccc(COc2ccc(C(=N)N)cc2[N+](=O)[O-])c1` displayed an IC50 of 11.3 µM.

As to `COc1cc(C(=N)N)cc(OC)c1OCc1cccc(C(=N)N)c1.Cl.Cl`, the IC50 is more than 100 µM.

In the case of `N=C(N)c1cccc(COc2c(I)cc(C(=N)N)cc2I)c1`, the midpoint of inhibition, the IC50, lay at 1.39 µM.

Compound `COc1cc(C(=N)N)cc(I)c1OCc1cccc(C(=N)N)c1.Cl` displayed an IC50 of 6.01 µM.

For the compound `N=C(N)c1ccc(COc2ccc(C(=N)N)cc2Br)cc1`, the IC50 was determined as 2.02 µM.

`N=C(N)c1ccc(COc2c(I)cc(C(=N)N)cc2I)cc1` registered an IC50 of 1.6 µM.

The compound `N=C(N)c1ccc(COc2ccc(C(=N)N)cc2)cc1` gave an IC50 of 8.77 µM.

As for `COc1cc(C(=N)N)ccc1OCc1cccc(C(=N)N)c1`, half-maximal inhibition (IC50) was put at 28.6 µM.

As a reminder, the IC50 is the midpoint of a concentration-inhibition curve. High values mean weaker potency in that assay, low ones greater potency in that assay.
